{
  "source": "the M2OR odorant receptor database",
  "data": [
    {"test_system": "T1, A0A140T8K0", "T1 sequence (whole entry)": "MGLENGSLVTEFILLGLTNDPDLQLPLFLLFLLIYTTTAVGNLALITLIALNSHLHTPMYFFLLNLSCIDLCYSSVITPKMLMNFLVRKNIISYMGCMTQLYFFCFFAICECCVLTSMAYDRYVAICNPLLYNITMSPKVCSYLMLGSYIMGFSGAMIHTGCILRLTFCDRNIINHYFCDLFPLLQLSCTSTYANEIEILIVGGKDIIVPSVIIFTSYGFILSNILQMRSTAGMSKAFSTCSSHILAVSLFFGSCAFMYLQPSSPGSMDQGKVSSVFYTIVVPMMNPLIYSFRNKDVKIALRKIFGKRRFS", "details": "stereoisomer not certain", "outline": "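Values were gathered from published papers (main text and supplementary material), with extra details requested from the original authors when needed, and checked for typos and inconsistencies. Each receptor–molecule pair is called responsive (active) if the original authors judged the measured signal statistically different from baseline, and non-responsive (inactive) otherwise. Assay methods varied by source, often transient mammalian cell-line luciferase assays. Recorded details include cell line, G-protein, co-transfected protein and tags.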", "values": [
      {"smiles": "CCc1ccc(O)cc1", "odorant receptor agonist call": "inactive"},
      {"smiles": "CCCCCC(=Cc1ccccc1)C(OC)OC", "odorant receptor agonist call": "inactive"},
      {"smiles": "C=CC(C)=CCC=C(C)CCC=C(C)C", "odorant receptor agonist call": "inactive"},
      {"smiles": "CCSCC", "odorant receptor agonist call": "inactive"},
      {"smiles": "Cc1ccc(C(C)C)cc1", "odorant receptor agonist call": "inactive"},
      {"smiles": "CCCCCCCCCCCO", "odorant receptor agonist call": "inactive"},
      {"smiles": "CCN(CC)CC", "odorant receptor agonist call": "inactive"},
      {"smiles": "CC(CC=O)CCCC(C)(C)O", "note": "(configuration not stated)", "odorant receptor agonist call": "inactive"},
      {"smiles": "Cc1ccccc1OC(=O)C(C)C", "odorant receptor agonist call": "inactive"},
      {"smiles": "CCCCCCC(C)O", "note": "(configuration not stated)", "odorant receptor agonist call": "inactive"},
      {"smiles": "CCc1ccccc1O", "odorant receptor agonist call": "inactive"},
      {"smiles": "CC1(C)CC(=O)CC(=O)C1", "odorant receptor agonist call": "inactive"},
      {"smiles": "CCCCC=O", "odorant receptor agonist call": "inactive"},
      {"smiles": "CCCCCCC(C=O)=Cc1ccccc1", "odorant receptor agonist call": "inactive"},
      {"smiles": "CC(C)=C1CCC(C)CC1=O", "note": "(configuration not stated)", "odorant receptor agonist call": "inactive"},
      {"smiles": "Cc1ccc2c(c1)OCC(=O)CO2", "odorant receptor agonist call": "inactive"},
      {"smiles": "CCCCCOC(=O)CC", "odorant receptor agonist call": "inactive"},
      {"smiles": "CCOC(=O)CC(C)C", "odorant receptor agonist call": "inactive"},
      {"smiles": "O=C(O)CCCCCBr", "odorant receptor agonist call": "inactive"},
      {"smiles": "Cc1c(C)c(C)c(C=O)c(C)c1C", "odorant receptor agonist call": "inactive"},
      {"smiles": "CCCCCCCCC=CC=O", "odorant receptor agonist call": "inactive"},
      {"smiles": "Cc1ccc(C(C)C)c(O)c1", "odorant receptor agonist call": "inactive"},
      {"smiles": "C=CC(=O)CCCCC", "odorant receptor agonist call": "inactive"},
      {"smiles": "CNc1ccccc1C(=O)OC", "odorant receptor agonist call": "inactive"},
      {"smiles": "CC1CC=CCCCCCCCCCC(=O)C1", "note": "(configuration not stated)", "odorant receptor agonist call": "inactive"},
      {"smiles": "Cc1ccc(OC(=O)C(C)C)cc1", "odorant receptor agonist call": "inactive"},
      {"smiles": "CCC=CCCC=CC=O", "odorant receptor agonist call": "inactive"},
      {"smiles": "CC(=O)C1(C)CC2=C(CCCC2(C)C)CC1C", "note": "(configuration not stated)", "odorant receptor agonist call": "inactive"},
      {"smiles": "CCCCCC(C=O)=Cc1ccccc1", "odorant receptor agonist call": "inactive"},
      {"smiles": "C=CC(=C)CCC=C(C)CCC=C(C)C", "odorant receptor agonist call": "inactive"},
      {"smiles": "CCCCCCCCCCOC(C)=O", "odorant receptor agonist call": "inactive"},
      {"smiles": "CCC(C)O", "note": "(configuration not stated)", "odorant receptor agonist call": "inactive"},
      {"smiles": "O=C(O)CCCCCCCCC(=O)O", "odorant receptor agonist call": "active"},
      {"smiles": "CC(=O)OCc1ccc2c(c1)OCO2", "odorant receptor agonist call": "inactive"},
      {"smiles": "Cc1occc1SSc1ccoc1C", "odorant receptor agonist call": "inactive"},
      {"smiles": "CC(C)=CCCC(C)=CCOC(=O)C(C)C", "odorant receptor agonist call": "inactive"},
      {"smiles": "CCCCCCC(=O)OCCCC", "odorant receptor agonist call": "inactive"}
    ]}
  ]
}
